Compound activity from PubChem.
The entries come from a sample that favours hits as a whole.
Insulin prom act: TRM-6 insulin promoter activation | activation, % at 2 µM | TRM-6 cells (human fetal islet line), insulin promoter eGFP reporter, imaging; plate-scaled: unstimulated 0, stimulated control 100 | 130,000 tested, 0.81% active;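 active = activation at 2 µM above a set limit, confirmed on inspection of the cell images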;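 note: share of cells whose green reporter signal exceeds an intensity cutoff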
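System – TRM-6 insulin promoter–eGFP reporter cells · Probe or stimulus – 0.75 µM tamoxifen as reporter inducer · Dosing – single-point 2 µM compound dose · Incubation – tamoxifen pre-incubation 15 h overnight, then compound exposure 48 h at 37 °C · Measured by – fixed-cell fluorescence microscopy, eGFP plus Hoechst · Evaluation – percent GFP-positive cells normalized to per-plate controls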
Large screens that a line does not name were inactive; [ ] = dose if it differs, or a comment.

COc1cc(C(c2oc(CO)cc(=O)c2O)c2oc(CO)cc(=O)c2O)cc(OC)c1OC	none
CCOC(=O)N1CCC(NC(=O)C(NS(=O)(=O)c2ccc3c(c2)CCN3C(C)=O)C(C)C)CC1 (stereo not given)	none
C/C(NC(=O)c1cccc(F)c1)=C1/C(=O)C[C@@H]2[C@H]1C2(C)C	none
CCOC(=O)N1CCC(Nc2c(-c3ccccc3)c(=O)c2=O)CC1	Insulin prom act 86
O=[N+]([O-])c1ccc(COc2ccccc2/C=N/O)cc1	Insulin prom act 528.6
CCNC(=S)N1CCC(c2nc3ccccc3s2)CC1	none
Cc1cc(C)n(CC(O)Cn2c3ccccc3c3ccccc32)n1 (stereo not given)	none
CCOCCCNc1nc2c(C)cccn2c(=O)c1/C=C1\SC(=S)N(CC(C)C)C1=O	Insulin prom act 222.6
O=C(NC1CCCCC1)C(c1ccc(Cl)cc1)N1CCC2(CC1)OCCO2 (stereo not given)	none
Cc1nn(C)c(Cl)c1C(=O)NCC(=O)NCc1ccccc1	none
O=C(CSc1ccc(Br)cc1)NCC1CCCO1 (stereo not given)	none
Cn1c(-c2ccc(-c3ccccc3)cc2)c[nH]c1=S	none
CCc1cccc(NS(=O)(=O)c2c(C)n[nH]c2C)c1	none
COc1ccc(N2C(=O)N(Cc3ccccc3F)c3ccccc3S2(=O)=O)cc1	none
CC(=O)NC(Cc1ccc(F)cc1)C(=O)NC1CCN(c2nnnn2-c2ccccc2)CC1 (stereo not given)	none
O=C(CSc1nn(-c2ccccc2)c(=S)s1)Nc1ncccn1	Insulin prom act 376.9
O=C1CN(S(=O)(=O)c2ccccc2)CC(=O)N1CCc1ccccc1	none
Cc1nc(CC(C)C)cc(C(=O)N2CCCC(CNS(=O)(=O)c3cccs3)C2)n1 (stereo not given)	Insulin prom act 421
O=C(c1ccccc1)c1ccc(CN2C(=O)c3ccccc3C2=O)o1	none
COC(=O)CCCC(=O)Nc1ccc(Br)cc1	none
Cc1ccc(N(C(=O)CCl)C(C(=O)NC2CCCCC2)c2cccnc2)cc1C (stereo not given)	none
CC(=O)Nc1ccc(-c2csc(NCc3ccco3)n2)cc1	none
N#Cc1c(NC(=S)NC(=O)c2ccccc2)sc2c1CCN(CCc1ccccc1)C2	Insulin prom act 270
Cc1cccc(NC(=O)CN2C(=O)N/C(=C/c3ccc(C)o3)C2=O)c1	none
C[C@H](NS(=O)(=O)c1ccccc1)C(=O)OCC(=O)NC(=O)Nc1ccc2c(c1)OCCO2	none
CC1(C(=O)O)Sc2[nH]c(=O)sc2C2c3ccccc3OC(=O)C21 (stereo not given)	none
CCOC(=O)N1CC=C2C(C#N)=C(N)C(C#N)(C#N)[C@H](c3ccccc3OCC)[C@H]2C1	none
Brc1ccc(-c2csc(-c3ccncc3)n2)cc1	none
O=C(NCc1ccc(Cl)cc1)C(=O)NCC(c1cccnc1)N1CCN(c2ccc(F)cc2)CC1 (stereo not given)	Insulin prom act 165
CC(=O)/C(C(=N)N1CCN(c2cccc(Cl)c2)CC1)=C(\C)O	none
Cc1ccc(NS(=O)(=O)c2ccc(OCC(=O)Nc3cccc([N+](=O)[O-])c3)c(C)c2)cc1	none
CCOc1ccc(S(=O)(=O)NCc2ccc(Cl)cc2)c2cccnc12	none
CCN1C(=O)c2cccc3c(S(=O)(=O)Nc4ccccc4OC)ccc1c23	none
CN(C)S(=O)(=O)Nc1ccccc1C(N)=O	none
CC[n+]1ccc(C[n+]2ccccc2)c2ccccc21	none
CC(=O)Nc1nc(C)nc(C)c1C(C)=O	Insulin prom act 129
CN1CC=C2C(C#N)=C(N)C(C#N)(C#N)[C@H](c3cccs3)[C@H]2C1	none
CC1CC(C)(C)NC(=S)N1CC(=O)N(C)Cc1ccccc1 (stereo not given)	none
O=C(Nc1cc(C(F)(F)F)ccc1-n1cncn1)c1ccc(-c2ccccc2)cc1	Insulin prom act 78.1
Cc1ccn(-c2ccc([N+](=O)[O-])cc2)n1	none
CC(=O)c1ccc(Oc2nc(-c3cccnc3)nc3ccccc23)cc1	none
Cc1cc(N)nc2nc(C(F)(F)F)nn12	Insulin prom act 800
CCOc1ccc2c(c1)C(C)=CC(C)(C)N2C(=O)Nc1ccccc1	Insulin prom act 81
CCCOc1ccc(C(=O)N/N=C/c2ccc(-c3ccc(S(=O)(=O)Nc4ncccn4)cc3)o2)cc1	none
O=C(CCCC(=O)N(CC(=O)NC1CCCC1)Cc1ccccc1)Nc1ccccn1	none
COc1ccc(CC(=O)Nc2cccc(-c3ccc4nnc(C)n4n3)c2)cc1	none
CN1CCN(C(=O)c2ccc(N3CCCC3=O)cc2)CC1	none
CC(C)NC(=O)COc1ccc(Cl)cc1Cl	none
COc1cc(/C(C)=N\NC(N)=S)cc(OC)c1OC	none
Cc1nnc(SCC(=O)NCc2ccco2)n1Cc1ccccc1	none
COc1cc(OC)c(NC(=O)CCNS(=O)(=O)c2ccc3c(c2)oc(=O)n3C)cc1Cl	none
O=C1Nc2ccc([N+](=O)[O-])cc2C1(O)N1CCCCCC1 (stereo not given)	none
Cc1ccc(Oc2nc(CN3CCOCC3)nc3sc4c(c23)CCC(C)C4)cc1C (stereo not given)	none
O=c1ccc(-c2ccc([N+](=O)[O-])cc2)nn1-c1ccccc1	none
CSC1=NCCN1C(=O)Cc1ccc(-c2ccccc2)cc1	none
COc1ccc(CNc2nc3nc(C)c(Cl)c(C)n3n2)cc1OC	none
COc1cc(/C=C2\C(=O)N(CCC#N)N=C2C)ccc1OCC(=O)Nc1ccccc1	none
O=C(CNC(=O)c1ccco1)OCC(=O)c1cccc2ccccc12	none
O=C(O)CCCSCC(=O)Nc1ccccc1	none
Cc1ccc(NC(=O)c2ccccc2F)cc1S(=O)(=O)N1CCCCCC1	none
CSc1nsc(/C=C/Nc2ccc(O)cc2C)c1C#N	Insulin prom act 809
O=C1CCCCCC1C1(O)C(=O)Nc2ccccc21 (stereo not given)	none
CC1CCCCC1N=C1NC(C)(C)CS1 (stereo not given)	none
CC(=O)c1ccc(NC(=O)C(C)NCc2ccccc2Cl)cc1 (stereo not given)	none
COCCN(C(=O)C1CC1)c1nnc(-c2cccc(C)c2)s1	Insulin prom act 181.8
Cc1ccc(-c2ccc(CCC(=O)O)n2-c2cccc(O)c2)cc1	Insulin prom act 291
CSCCC(NC(=O)CCN1C(=O)c2ccccc2C1=O)C(=O)O (stereo not given)	none
C=CCn1c(SCC(=O)NC2CCCCC2)nnc1-c1ccc(OC)cc1	none
COc1ccc(N2CCN(C(CNC(=O)C(C)(C)C)c3cccnc3)CC2)cc1 (stereo not given)	none
CCc1sc(C(=O)Nc2ccc(F)cc2C)cc1C	none
Fc1cccc(-n2ncc(-c3nnnn3-c3ccccc3)c2C(F)(F)F)c1	Insulin prom act 528.6
CC#C[C@]1(O)CC[C@H]2[C@@H]3CCC4=CC(=O)CCC4=C3[C@@H](c3ccc(N(C)C)cc3)C[C@@]21C	none
CCN1CCN(c2nc3ccccc3nc2C(C#N)C(=O)OC2CCCCC2)CC1 (stereo not given)	none
Nc1ccc(OCc2ccco2)cc1	none
O=C1c2cccnc2C(O)N1Cc1ccc(F)cc1 (stereo not given)	none
CCNC(=O)CC1C(=O)N(c2ccc(F)cc2)C(=O)N1CCc1ccc(OC)cc1 (stereo not given)	Insulin prom act 154.5
CCOCC(=O)Nc1nnc(COC)s1	none
Cc1nn(CC(=O)O)c(=O)c2ccccc12	none
Cc1ccccc1C(=O)Nc1ccnc(-c2ccncc2)n1	none
Cc1cc(C)n2nc(-c3cnn(C)c3C(F)(F)F)c(Cl)c2n1	none
CC(C)(C)c1ccc(C(=O)N2CCCCCC2=O)cc1	Insulin prom act 584.6
Cc1ccc(OCCC(=O)NCCc2ccc(S(N)(=O)=O)cc2)cc1	none
CC(C)(C)NC(=O)COC(=O)c1ccc(S(=O)(=O)N2CCCC2)cc1	none
CCC(Sc1nc2ccccc2o1)C(=O)Nc1nnc(C)s1 (stereo not given)	none
